Reference: ChEMBL document CHEMBL1156747, “N3-arylmalonamides: a new series of thieno[3,2-b]pyridine based inhibitors of c-Met and VEGFR2 tyrosine kinases” (Bioorg Med Chem Lett, 2009)
The source made the active and inactive calls. The rule behind the calls is not given here.

What was measured:
[1] = molecular target: Vascular endothelial growth factor receptor 3 (Homo sapiens) (UniProt P35916); assay: Inhibition of VEGFR3 at 100 nM by radiometric protein kinase assay
How it was run: (§1)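 Single-concentration kinase selectivity panel run as radiometric protein kinase assays by an outside screening service; percent inhibition reported.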

[2] = molecular target: Aurora kinase A (Homo sapiens) (UniProt O14965); assay: Inhibition of Aurora A at 100 nM by radiometric protein kinase assay; how it was run: as §1
[3] = molecular target: Ephrin type-B receptor 4 (Homo sapiens) (UniProt P54760); assay: Inhibition of EphB4 at 100 nM by radiometric protein kinase assay; how it was run: as §1
[4] = molecular target: Proto-oncogene tyrosine-protein kinase Src (Homo sapiens) (UniProt P12931); assay: Inhibition of c-SRC at 100 nM by radiometric protein kinase assay; how it was run: as §1
[5] = molecular target: Cyclin-dependent kinase 2/cyclin E (Homo sapiens) (UniProt P24864+P24941+O96020); assay: Inhibition of CDK2/Cyclin E at 100 nM by radiometric protein kinase assay; type: protein-complex assay; how it was run: as §1
[6] = molecular target: Epidermal growth factor receptor (Homo sapiens) (UniProt P00533); assay: Inhibition of EGFR at 100 nM by radiometric protein kinase assay; how it was run: as §1
[7] = molecular target: Inhibitor of nuclear factor kappa-B kinase subunit beta (Homo sapiens) (UniProt O14920); assay: Inhibition of IKK-beta at 100 nM by radiometric protein kinase assay; how it was run: as §1
[8] = molecular target: Glycogen synthase kinase-3 beta (Homo sapiens) (UniProt P49841); assay: Inhibition of GSK3-beta at 100 nM by radiometric protein kinase assay; how it was run: as §1
[9] = molecular target: RAC-alpha serine/threonine-protein kinase (Homo sapiens) (UniProt P31749); assay: Inhibition of PKBalpha at 100 nM by radiometric protein kinase assay; how it was run: as §1
HUVEC [10] = assay: Antiangiogenic activity in HUVEC cells assessed as inhibition of VEGF-induced tubule growth at 100 nM; type: functional, cell-based; conditions: Homo sapiens
[11] = molecular target: T1, Hepatocyte growth factor receptor (Homo sapiens, UniProt P08581); assay: Inhibition of GST-fused recombinant C-met expressed in baculovirus infected high five cells after 30 mins by DELFIA assay
How it was run: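 GST-fused catalytic domains from baculovirus-infected cells, High Five for c-Met (MOI 1) and Sf9 for VEGFR2 (MOI 0.1). DELFIA on immobilized poly(Glu4,Tyr). Enzyme 25 nM (c-Met) or 5 nM (VEGFR2), pre-incubated 4 min on ice with inhibitor and Mg-ATP. Reaction at 30 °C, 30 min (c-Met) or 10 min (VEGFR2), stopped with EDTA. Europium anti-phosphotyrosine read by time-resolved fluorescence. Seven concentrations in triplicate; IC50 from four-parameter fit.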
Target sequence in this assay (P08581 whole entry, the tested form may be a part): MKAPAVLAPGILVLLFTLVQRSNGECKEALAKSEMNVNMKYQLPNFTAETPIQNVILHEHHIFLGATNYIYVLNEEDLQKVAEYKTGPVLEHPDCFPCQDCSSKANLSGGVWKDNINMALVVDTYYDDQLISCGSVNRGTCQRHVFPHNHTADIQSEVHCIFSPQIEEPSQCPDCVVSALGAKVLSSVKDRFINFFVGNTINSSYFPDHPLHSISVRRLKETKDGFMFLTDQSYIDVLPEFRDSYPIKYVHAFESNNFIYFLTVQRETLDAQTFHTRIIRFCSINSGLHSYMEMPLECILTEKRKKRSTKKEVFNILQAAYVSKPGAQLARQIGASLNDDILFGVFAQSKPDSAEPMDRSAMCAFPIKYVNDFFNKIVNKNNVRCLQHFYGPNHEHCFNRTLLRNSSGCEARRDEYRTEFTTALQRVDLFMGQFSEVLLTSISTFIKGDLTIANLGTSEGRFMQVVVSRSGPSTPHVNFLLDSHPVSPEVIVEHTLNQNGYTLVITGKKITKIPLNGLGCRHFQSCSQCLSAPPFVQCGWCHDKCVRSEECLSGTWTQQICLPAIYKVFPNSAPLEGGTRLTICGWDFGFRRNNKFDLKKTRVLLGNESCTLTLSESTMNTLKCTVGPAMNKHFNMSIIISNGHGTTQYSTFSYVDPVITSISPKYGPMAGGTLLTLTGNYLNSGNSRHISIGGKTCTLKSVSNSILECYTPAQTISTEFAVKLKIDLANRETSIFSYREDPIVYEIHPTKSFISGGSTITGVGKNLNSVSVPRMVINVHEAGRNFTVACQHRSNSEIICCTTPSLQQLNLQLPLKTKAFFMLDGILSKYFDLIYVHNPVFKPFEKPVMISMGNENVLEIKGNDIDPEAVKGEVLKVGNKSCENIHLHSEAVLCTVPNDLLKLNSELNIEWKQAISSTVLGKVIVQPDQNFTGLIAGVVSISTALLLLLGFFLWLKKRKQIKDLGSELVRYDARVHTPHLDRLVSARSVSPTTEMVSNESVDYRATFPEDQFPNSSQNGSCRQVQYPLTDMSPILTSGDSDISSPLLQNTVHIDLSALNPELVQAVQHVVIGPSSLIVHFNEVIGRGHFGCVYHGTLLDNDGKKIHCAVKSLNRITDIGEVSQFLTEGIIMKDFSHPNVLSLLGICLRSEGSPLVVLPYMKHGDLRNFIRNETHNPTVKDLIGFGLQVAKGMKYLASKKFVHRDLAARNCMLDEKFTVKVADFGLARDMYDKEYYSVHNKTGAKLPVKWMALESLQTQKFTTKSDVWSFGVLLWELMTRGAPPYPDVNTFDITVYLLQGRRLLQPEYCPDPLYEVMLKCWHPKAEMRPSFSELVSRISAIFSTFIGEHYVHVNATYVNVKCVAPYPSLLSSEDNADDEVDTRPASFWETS

[12] = molecular target: T1, Hepatocyte growth factor receptor; assay: Inhibition of TPR-met autophosphorylation expressed in HEK293T cells after 150 mins by ELISA; type: cell-based; conditions: hek-293t
How it was run: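 293T clone stably expressing activated TPR-Met under a CMV promoter, exposed to compound dilutions for 150 min. Autophosphorylation measured in lysates by ELISA with anti-phosphotyrosine (4G10), HRP reporter antibody and chemiluminescent read-out. IC50 from 4-parameter fit of triplicate means.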
Target sequence in this assay (P08581 25-1390 limits assumed): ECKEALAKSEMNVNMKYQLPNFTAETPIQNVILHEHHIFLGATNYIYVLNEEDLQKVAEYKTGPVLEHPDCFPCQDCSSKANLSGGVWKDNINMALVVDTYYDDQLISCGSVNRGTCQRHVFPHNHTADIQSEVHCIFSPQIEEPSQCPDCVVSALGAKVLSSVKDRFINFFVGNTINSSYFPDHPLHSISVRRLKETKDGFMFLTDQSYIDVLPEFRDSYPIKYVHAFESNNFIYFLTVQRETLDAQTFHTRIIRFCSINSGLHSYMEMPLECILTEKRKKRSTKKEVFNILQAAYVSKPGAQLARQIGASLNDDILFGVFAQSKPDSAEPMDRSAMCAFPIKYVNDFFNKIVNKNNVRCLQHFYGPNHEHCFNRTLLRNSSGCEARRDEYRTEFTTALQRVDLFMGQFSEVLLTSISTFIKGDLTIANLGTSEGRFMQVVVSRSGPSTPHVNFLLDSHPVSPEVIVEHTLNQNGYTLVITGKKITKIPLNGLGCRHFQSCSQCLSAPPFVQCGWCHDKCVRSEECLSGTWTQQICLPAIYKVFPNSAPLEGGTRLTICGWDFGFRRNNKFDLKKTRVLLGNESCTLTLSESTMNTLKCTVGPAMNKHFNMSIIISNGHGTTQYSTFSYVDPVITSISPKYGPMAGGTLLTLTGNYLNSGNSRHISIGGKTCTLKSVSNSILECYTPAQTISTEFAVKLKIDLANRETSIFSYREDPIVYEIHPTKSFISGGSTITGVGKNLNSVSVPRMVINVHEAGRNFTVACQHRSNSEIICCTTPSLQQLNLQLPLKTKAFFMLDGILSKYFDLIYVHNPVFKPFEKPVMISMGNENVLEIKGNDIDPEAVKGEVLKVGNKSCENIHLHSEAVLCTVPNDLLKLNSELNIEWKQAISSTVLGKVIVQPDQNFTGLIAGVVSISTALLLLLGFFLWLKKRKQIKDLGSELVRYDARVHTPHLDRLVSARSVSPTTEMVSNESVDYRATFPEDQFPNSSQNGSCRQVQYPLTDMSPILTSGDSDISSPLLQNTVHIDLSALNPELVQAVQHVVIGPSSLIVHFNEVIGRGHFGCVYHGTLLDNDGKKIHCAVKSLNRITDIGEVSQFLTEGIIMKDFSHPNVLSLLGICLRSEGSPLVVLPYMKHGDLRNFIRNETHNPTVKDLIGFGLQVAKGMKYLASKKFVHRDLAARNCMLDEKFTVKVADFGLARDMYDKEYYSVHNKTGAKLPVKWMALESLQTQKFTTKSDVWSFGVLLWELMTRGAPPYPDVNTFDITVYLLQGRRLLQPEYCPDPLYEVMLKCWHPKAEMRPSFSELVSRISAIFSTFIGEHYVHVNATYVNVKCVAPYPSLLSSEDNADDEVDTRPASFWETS

[13] = Half life in rat at 2.17 to 2.86 mg/kg, iv; type: ADME, organism-based; design: dose 2.17-2.86 mg/kg, route intravenous; conditions: in vivo
How it was run: (§2)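 Rat pharmacokinetics with intravenous dosing at 2.17–2.86 mg/kg and oral dosing at 4.28–4.98 mg/kg. Oral Cmax and AUC normalised per mg/kg.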

[14] = Clearance in rat at 2.17 to 2.86 mg/kg, iv and 4.28 to 4.98 mg/kg, po; type: ADME, organism-based; conditions: in vivo; how it was run: as §2
[15] = Volume of distribution at steady state in rat at 2.17 to 2.86 mg/kg, iv and 4.28 to 4.98 mg/kg, po; type: ADME, organism-based; conditions: in vivo, read-out: Vdss; how it was run: as §2
[16] = Tmax in rat at 4.28 to 4.98 mg/kg, po; type: ADME, organism-based; design: dose 4.28-4.98 mg/kg, route oral; conditions: in vivo; how it was run: as §2
Rattus norvegicus = assay: Cmax in rat at 4.28 to 4.98 mg/kg, po; type: ADME, organism-based; design: dose 4.28-4.98 mg/kg, route oral; conditions: in vivo; how it was run: as §2
[17] = Oral bioavailability in rat at 4.28 to 4.98 mg/kg; type: ADME, organism-based; conditions: in vivo; how it was run: as §2
A549 [18] = assay: Inhibition of HGF-induced cell migration in human A549 cells by wound healing assay; type: functional, cell-based
DU-145 = assay: Inhibition of HGF-induced scattering in human DU145 cells; type: functional, cell-based
[19] = molecular target: T2, Vascular endothelial growth factor receptor 2 (Homo sapiens, UniProt P35968); assay: Inhibition of VEGFR2 assessed as inhibition of ERK phosphorylation
How it was run: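 Cellular assay: ERK phosphorylation was measured after VEGF stimulation.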

HUVEC [20] = assay: Antiproliferative activity against HUVEC cells assessed as inhibition of […] proliferation; type: functional, cell-based; conditions: Homo sapiens
HUVEC [21] = assay: Antiangiogenic activity in HUVEC cells assessed as inhibition of VEGF-induced tubule growth; type: functional, cell-based; conditions: Homo sapiens
A549 [22] = assay: Antitumor activity against human A549 cells xenografted model assessed as tumor growth inhibition at 40 mg/kg, po qd after 14 days; type: functional; conditions: A549, 336 h, read-out: TGI
[23] = Antitumor activity against human U87MG cells xenografted model assessed as tumor growth inhibition at 40 mg/kg, po qd after 10 days; type: functional, U-87MG ATCC; conditions: U-87 MG, 240 h, read-out: TGI
MKN-45 = assay: Antitumor activity against human MKN45 cells xenografted model assessed as tumor growth inhibition at 40 mg/kg, po qd after 12 days; type: functional; conditions: MKN-45, 288 h, read-out: TGI
[24] = molecular target: Receptor-type tyrosine-protein kinase FLT3 (Homo sapiens) (UniProt P36888); assay: Inhibition of Flt3 at 100 nM by radiometric protein kinase assay; how it was run: as §1
[25] = molecular target: Angiopoietin-1 receptor (Homo sapiens) (UniProt Q02763); assay: Inhibition of […] at 100 nM by radiometric protein kinase assay; how it was run: as §1
[26] = molecular target: Platelet-derived growth factor receptor alpha (Homo sapiens) (UniProt P16234); assay: Inhibition of PDGFRalpha at 100 nM by radiometric protein kinase assay; how it was run: as §1
[27] = molecular target: Mast/stem cell growth factor receptor Kit (Homo sapiens) (UniProt P10721); assay: Inhibition of c-Kit at 100 nM by radiometric protein kinase assay; how it was run: as §1
[28] = molecular target: Vascular endothelial growth factor receptor 1 (Homo sapiens) (UniProt P17948); assay: Inhibition of VEGFR1 at 100 nM by radiometric protein kinase assay; how it was run: as §1
[29] = molecular target: T2, Vascular endothelial growth factor receptor 2; assay: Inhibition of GST-fused recombinant VEGFR2 expressed in baculovirus infected Sf9 cells after 30 mins by DELFIA assay

T2 sequence (P35968 whole entry): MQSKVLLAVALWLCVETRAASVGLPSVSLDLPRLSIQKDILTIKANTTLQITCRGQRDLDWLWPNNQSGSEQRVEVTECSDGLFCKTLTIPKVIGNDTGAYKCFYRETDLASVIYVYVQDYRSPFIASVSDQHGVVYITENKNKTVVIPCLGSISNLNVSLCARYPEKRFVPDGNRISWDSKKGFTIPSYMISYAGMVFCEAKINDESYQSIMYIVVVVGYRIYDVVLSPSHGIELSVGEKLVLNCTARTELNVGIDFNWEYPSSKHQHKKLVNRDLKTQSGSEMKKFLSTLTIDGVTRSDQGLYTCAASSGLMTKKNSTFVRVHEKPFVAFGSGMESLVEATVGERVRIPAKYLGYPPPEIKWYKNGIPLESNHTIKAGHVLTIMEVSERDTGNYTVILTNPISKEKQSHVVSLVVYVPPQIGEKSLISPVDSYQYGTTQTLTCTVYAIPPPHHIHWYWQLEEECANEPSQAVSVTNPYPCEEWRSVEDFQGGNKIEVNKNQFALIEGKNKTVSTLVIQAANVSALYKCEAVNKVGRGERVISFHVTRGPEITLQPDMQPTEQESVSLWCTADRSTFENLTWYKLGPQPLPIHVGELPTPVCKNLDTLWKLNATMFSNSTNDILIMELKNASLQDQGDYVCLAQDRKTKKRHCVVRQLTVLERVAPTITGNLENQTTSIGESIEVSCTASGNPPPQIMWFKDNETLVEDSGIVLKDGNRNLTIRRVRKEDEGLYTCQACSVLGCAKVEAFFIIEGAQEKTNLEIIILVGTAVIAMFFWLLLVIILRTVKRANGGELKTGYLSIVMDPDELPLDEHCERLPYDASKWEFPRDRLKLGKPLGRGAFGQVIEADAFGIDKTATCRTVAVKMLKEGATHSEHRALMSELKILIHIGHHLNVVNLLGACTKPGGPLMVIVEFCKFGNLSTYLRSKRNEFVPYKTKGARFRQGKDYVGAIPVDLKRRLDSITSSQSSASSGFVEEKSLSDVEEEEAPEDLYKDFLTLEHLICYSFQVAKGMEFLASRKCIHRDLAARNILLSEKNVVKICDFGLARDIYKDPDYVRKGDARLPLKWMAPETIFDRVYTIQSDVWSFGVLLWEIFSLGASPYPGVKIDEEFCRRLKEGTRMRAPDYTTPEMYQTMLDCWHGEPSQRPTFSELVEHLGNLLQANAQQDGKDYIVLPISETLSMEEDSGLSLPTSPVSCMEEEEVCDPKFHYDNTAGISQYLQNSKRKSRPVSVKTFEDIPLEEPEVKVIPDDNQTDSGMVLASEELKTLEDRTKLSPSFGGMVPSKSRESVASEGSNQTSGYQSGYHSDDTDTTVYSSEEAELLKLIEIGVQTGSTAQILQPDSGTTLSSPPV
RAC-alpha serine/threonine-protein kinase (Homo sapiens), sequence (P31749 whole entry): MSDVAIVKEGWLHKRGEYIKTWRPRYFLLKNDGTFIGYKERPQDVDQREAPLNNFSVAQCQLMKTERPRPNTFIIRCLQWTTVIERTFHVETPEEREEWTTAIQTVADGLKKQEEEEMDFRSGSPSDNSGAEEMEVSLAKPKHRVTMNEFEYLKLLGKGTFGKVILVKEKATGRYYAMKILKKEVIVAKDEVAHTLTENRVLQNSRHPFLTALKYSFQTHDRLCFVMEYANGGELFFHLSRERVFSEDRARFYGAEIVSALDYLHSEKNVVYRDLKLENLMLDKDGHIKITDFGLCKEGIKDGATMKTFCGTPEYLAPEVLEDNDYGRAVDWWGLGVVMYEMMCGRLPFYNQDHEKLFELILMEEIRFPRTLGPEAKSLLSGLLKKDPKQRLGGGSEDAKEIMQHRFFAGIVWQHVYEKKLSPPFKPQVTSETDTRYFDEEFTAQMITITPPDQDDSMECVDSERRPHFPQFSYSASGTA
Proto-oncogene tyrosine-protein kinase Src (Homo sapiens), sequence (P12931 2-536 limits assumed): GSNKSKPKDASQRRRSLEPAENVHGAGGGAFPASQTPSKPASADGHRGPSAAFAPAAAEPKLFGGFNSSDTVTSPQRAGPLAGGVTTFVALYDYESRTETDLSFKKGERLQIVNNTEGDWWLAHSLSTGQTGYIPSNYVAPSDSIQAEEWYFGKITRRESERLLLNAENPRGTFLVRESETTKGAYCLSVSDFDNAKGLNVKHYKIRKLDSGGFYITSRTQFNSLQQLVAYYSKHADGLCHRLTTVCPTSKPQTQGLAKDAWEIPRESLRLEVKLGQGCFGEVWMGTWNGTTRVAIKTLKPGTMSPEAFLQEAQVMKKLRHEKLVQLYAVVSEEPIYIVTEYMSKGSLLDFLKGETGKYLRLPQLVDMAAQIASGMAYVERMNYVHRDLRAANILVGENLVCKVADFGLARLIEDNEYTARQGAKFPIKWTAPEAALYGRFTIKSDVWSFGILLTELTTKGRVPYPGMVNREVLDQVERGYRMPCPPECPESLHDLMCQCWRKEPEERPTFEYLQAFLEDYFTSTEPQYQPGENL

Compound: CCn1cnc(-c2cc3nccc(Oc4ccc(NC(=O)C5(C(=O)Nc6ccccc6)CC5)cc4F)c3s2)c1
- inhibition [1]: 97%
- inhibition [2]: 96%
- inhibition [3]: 95%
- inhibition [4]: 93%
- inhibition [5]: < 5%
- inhibition [6]: < 5%
- inhibition [7]: < 5%
- inhibition [8]: < 5%
- inhibition [9]: < 5%
- Activity (HUVEC [10]): Active
- IC50 [11]: 24 nM
- IC50 [12]: 4 nM
- half-life [13]: 3.1 h
- clearance [14]: 16.5 mL/min/kg
- Vd [15]: 2.2 L/kg
- Tmax [16]: 2 h
- Cmax normalised (Rattus norvegicus): 0.1 µM/mg/kg
- bioavailability [17]: 33%
- IC50 (A549 [18]): 220 nM
- IC50 (DU-145): 40 nM
- IC50 [19]: 1 nM
- IC50 (HUVEC [20]): 0.3 nM
- IC50 (HUVEC [21]): < 3 nM
- inhibition in vivo at 40 mg/kg (A549 [22]): 54%
- inhibition in vivo at 40 mg/kg [23]: 70%
- inhibition in vivo at 40 mg/kg (MKN-45): 101%
- inhibition [24]: 100%
- inhibition [25]: 100%
- inhibition [26]: 99%
- inhibition [27]: 99%
- inhibition [28]: 98%

Compound: O=C(CC(=O)Nc1ccc(Oc2ccnc3cc(C(=O)N4CCCC4)sc23)c(F)c1)Nc1ccccc1
- IC50 [12]: 2000 nM

Compound: CN(C)CCn1cnc(C(=O)c2cc3nccc(Oc4ccc(NC(=O)CC(=O)Nc5ccccc5)cc4F)c3s2)c1
- IC50 [11]: 20 nM
- IC50 [12]: 190 nM

Compound: Cn1ccnc1C(=O)c1cc2nccc(Oc3ccc(NC(=O)CC(=O)Nc4ccccc4)cc3F)c2s1
- IC50 [11]: 36 nM
- IC50 [12]: 40 nM

Compound: CCn1cnc(-c2cc3nccc(Oc4ccc(NC(=O)CC(=O)Nc5ccccc5C(F)(F)F)cc4F)c3s2)c1
- IC50 [11]: 91 nM
- IC50 [12]: 150 nM

Compound: Cn1cnc(C(=O)c2cc3nccc(Oc4ccc(NC(=O)CC(=O)Nc5ccccc5)cc4F)c3s2)c1
- IC50 [11]: 25 nM
- IC50 [12]: 340 nM

Compound: O=C(O)Cn1cnc(C(=O)c2cc3nccc(Oc4ccc(NC(=O)CC(=O)Nc5ccccc5)cc4F)c3s2)c1
- IC50 [11]: 36 nM
- IC50 [12]: > 5000 nM

Compound: CCn1cnc(-c2cc3nccc(Oc4ccc(NC(=O)CC(=O)Nc5ccccc5OC)cc4F)c3s2)c1
- IC50 [12]: 44 nM

Compound: CCn1cnc(-c2cc3nccc(Oc4ccc(NC(=O)CC(=O)Nc5ccccc5F)cc4F)c3s2)c1
- IC50 [11]: 32 nM
- IC50 [12]: 35 nM

Compound: CCn1cnc(-c2cc3nccc(Oc4ccc(NC(=O)CC(=O)NC5CCCCC5)cc4F)c3s2)c1
- IC50 [11]: 52 nM
- IC50 [12]: 590 nM
- IC50 [29]: 10 nM

Compound: CCn1cnc(-c2cc3nccc(Oc4ccc(NC(=O)C5(C(=O)Nc6ccccc6F)CC5)cc4F)c3s2)c1
- IC50 [11]: 38 nM
- IC50 [12]: 120 nM

Compound: CCn1cnc(-c2cc3nccc(Oc4ccc(NC(=O)CC(=O)Nc5ccccc5O)cc4F)c3s2)c1
- IC50 [11]: 26 nM
- IC50 [12]: 600 nM

Compound: CCn1cnc(-c2cc3nccc(Oc4ccc(NC(=O)CC(=O)Nc5ccc(F)cc5)cc4F)c3s2)c1
- IC50 [11]: 24 nM

Compound: CCn1cnc(-c2cc3nccc(Oc4ccc(NC(=O)CC(=O)Nc5cccc(F)c5)cc4F)c3s2)c1
- IC50 [11]: 52 nM
- IC50 [12]: 870 nM
- IC50 [29]: 10 nM

Compound: CCn1cnc(C(=O)c2cc3nccc(Oc4ccc(NC(=O)CC(=O)Nc5ccccc5)cc4F)c3s2)c1
- IC50 [11]: 19 nM
- IC50 [12]: 180 nM
- half-life [13]: 2.6 h
- clearance [14]: 5.5 mL/min/kg
- Vd [15]: 0.82 L/kg
- Tmax [16]: 5.7 h
- Cmax normalised (Rattus norvegicus): 0.18 µM/mg/kg
- bioavailability [17]: 12%

Compound: CCn1cnc(-c2cc3nccc(Oc4ccc(NC(=O)CC(=O)N(C)c5ccccc5)cc4F)c3s2)c1
- IC50 [11]: 33 nM
- IC50 [12]: 31 nM
- half-life [13]: 0.91 h
- clearance [14]: 8.67 mL/min/kg
- Vd [15]: 0.33 L/kg
- Tmax [16]: 0.5 h
- Cmax normalised (Rattus norvegicus): 0.29 µM/mg/kg
- bioavailability [17]: 60%

Compound: CN(C)[C@@H]1CCN(C(=O)c2cc3nccc(Oc4ccc(NC(=O)CC(=O)Nc5ccccc5)cc4F)c3s2)C1
- IC50 [12]: 560 nM
